Type in all cases: functional
The species entered for test [1] is Mus musculus. As to the kind of experiment: Compound was tested for the immunomodulatory activity in vitro expressed as stimulation index by mixed lymphocyte reaction at 0.1 ug/mL.
The species entered for test [2] is Mus musculus. As to the kind of experiment: Compound was tested for the immunomodulatory activity in vitro expressed as stimulation index by lymphocyte transformation test at 0.1 ug/mL. Summed up:
(§1)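 Normal Swiss mouse splenocytes, RBCs lysed with 0.83% NH4Cl in 10 mM Tris pH 7.2, held at 5x10⁶ cells/ml in RPMI with 10% FCS. Cells cultured 72 h at 37°C in CO₂ with PHA-P mitogen and peptide (10, 1, 0.1, 0.01 µg/ml), then [³H]thymidine pulse and 18 h further incubation. Read as DPM ratio to untreated wells; triplicate runs, ±SD.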

The species entered for test [3] is Mus musculus. Nature of the test: Compound was tested for the immunomodulatory activity in vitro expressed as stimulation index by lymphocyte transformation test at 10 ug/mL. Summed up:
as §1

The species named for test [4] is Mus musculus. Nature of the test: Compound was tested for the immunomodulatory activity in vitro expressed as stimulation index by lymphocyte transformation test at 0.01 ug/mL. The essentials: as §1
For test [5], the species on record is Mus musculus. As to the kind of experiment: Compound was tested for the immunomodulatory activity in vitro expressed as stimulation index by mixed lymphocyte reaction at 1 ug/mL.
For test [6], the species on record is Mus musculus. Nature of the test: Compound was tested for the immunomodulatory activity in vitro expressed as stimulation index by lymphocyte transformation test at 1 ug/mL. The essentials:
as §1

For test [7], the species on record is Mus musculus. As to the kind of experiment: Compound was tested for the immunomodulatory activity in vitro expressed as stimulation index by mixed lymphocyte reaction at 10 ug/mL.
For test [8], the species on record is Mus musculus. Nature of the test: Compound was tested for the immunomodulatory activity in vitro expressed as stimulation index by mixed lymphocyte reaction 1 ug/mL.
Test [9] is filed under the species Mus musculus. As to the kind of experiment: Compound was tested for the immunomodulatory activity in vitro expressed as stimulation index by mixed lymphocyte reaction (MLR) at 10 ug/mL.

SMILES strings stand for the structures. Non-standard residues stand in square brackets, D forms with d. Residues, ends and D or L forms follow the SMILES beside them. Ac5c = NC1(C(=O)O)CCCC1; GABA = NCCCC(=O)O

Turning to `CC[C@H](C)[C@H](NC(=O)[C@@H]1CCCN1C(=O)[C@H](CCC(=O)O)NC(=O)[C@@H](N)C(C)C)C(=O)N1CCC[C@H]1C(=O)N[C@@H](Cc1ccc(O)cc1)C(=O)O`, the Stimulation index in test [1] was 1; in test [2] it was 1.43; in test [3] it was 1.45; in test [4], 1.27; in [5], 0.9; in [6] it was 1.5. The compound further displayed a Stimulation index in [7] of 0.9.
`CC[C@@H](C)[C@@H](NC(=O)[C@@H]1CCCN1C(=O)[C@H](CCC(=O)O)NC(=O)[C@@H](N)C(C)C)C(=O)N1CCC[C@H]1C(=O)N[C@H](Cc1ccc(O)cc1)C(=O)O`: the Stimulation index in test [8] is listed as 0.75; in test [1], 0.93; in [2], 1.08; in test [3] it was 1.18; in test [4], 0.82; in test [6] it was 1.22. Moreover, in test [7], the Stimulation index is 0.77.
As to `CC[C@@H](C)[C@@H](NC(=O)[C@@H]1CCCN1C(=O)[C@@H](CCC(=O)O)NC(=O)[C@H](C)N)C(=O)N1CCC[C@H]1C(=O)N[C@H](Cc1ccc(O)cc1)C(=O)O`, the Stimulation index in [1] is recorded as 0.74; in test [2], 1.57; in test [3], 1.22; in test [4] it was 1.17; in [5], 0.82; in test [6], 1.4. The compound also gave a Stimulation index in [7] of 0.72.
As to `CC[C@@H](C)[C@@H](NC(=O)[C@@H]1CCCN1C(=O)[C@H](CCC(=O)O)NC(=O)[C@H](C)N)C(=O)N1CCC[C@H]1C(=O)N[C@H](Cc1ccc(O)cc1)C(=O)O`, the Stimulation index in [1] is listed as 0.84; in test [2] it was 1.27; in test [3], 1.32; in [4], 1.32; in [5], 0.89; in test [6], 1.3. This compound displayed a Stimulation index in [7] of 0.75.
With `CC[C@H](C)[C@H](NC(=O)C1(NC(=O)[C@H](CCC(=O)O)NC(=O)[C@@H](N)C(C)C)CCCC1)C(=O)N1CCC[C@H]1C(=O)N[C@@H](Cc1ccc(O)cc1)C(=O)O` (H-VE[Ac5c]IPY-OH), the Stimulation index in [1] is reported as 0.65; in test [2], 0.7; in [3], 1.1; in [4] it was 0.69; in [5] it was 0.86; in test [6], 1.09. Moreover, the Stimulation index in [7] is recorded as 0.62.
Take `CC[C@H](C)[C@H](NC(=O)CNC(=O)CNC(=O)[C@@H](N)C(C)C)C(=O)N1CCC[C@H]1C(=O)N[C@@H](Cc1ccc(O)cc1)C(=O)O` (H-VGGIPY-OH): the Stimulation index amounted to 0.66 in test [1]; 1.03 in test [2]; 1.22 in test [3]; 0.93 in test [4]; 0.95 in test [5]; 1.15 in [6]. This compound also registered a Stimulation index in [7] of 0.88.
For `CC[C@H](C)[C@H](NC(=O)CCCNC(=O)[C@@H](N)C(C)C)C(=O)N1CCC[C@H]1C(=O)N[C@@H](Cc1ccc(O)cc1)C(=O)O` (H-V[GABA]IPY-OH), the Stimulation index in [1] turned out to be 0.67; in [2] it was 0.73; in test [3], 0.88; in test [9], 0.74; in test [4] it was 0.55; in test [5], 0.77. The compound also had a Stimulation index in test [6] of 0.69.

(Values after ChEMBL document CHEMBL1130743, “Immunosuppressant activity in human beta-casein fragment analogs” (1998).)
